Columns and labels:
[1] = target: Human immunodeficiency virus type 1 protease (Human immunodeficiency virus 1, UniProt Q72874); test: Inhibitory activity against HIV-1 protease.
Outline: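 IC50 against HIV-1 proteinase, from duplicate determinations at each inhibitor concentration, with mean values used for analysis. Results were standardized against a control run in every assay.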

[2] = test system: MT4; test: Inhibition of cytopathic effect of HIV-1 in MT-4 cells; type: functional, cell-based; conditions: Homo sapiens

| Structure (SMILES) | IC50 [1] [nM] | EC50 [2] [nM] |
| --- | --- | --- |
| CC1(C)S[C@H]([C@H](NC(=O)Cc2ccccc2)C(=O)NCc2ccccc2)N[C@H]1C(=O)N[C@H](Cc1ccccc1)[C@H](O)CC(N)=O | 82 | > 100000 |
| C[C@H](Cc1ccccc1)NC(=O)[C@@H]1N[C@@H]([C@H](NC(=O)Cc2ccccc2)C(=O)NCc2ccccc2)SC1(C)C | > 180000 |  |
| CC(C)[C@H](CO)NC(=O)[C@@H]1N[C@@H]([C@H](NC(=O)Cc2ccccc2)C(=O)NCc2ccccc2)SC1(C)C | > 4700 |  |
| CC1(C)S[C@H]([C@H](NC(=O)Cc2ccccc2)C(=O)NCc2ccccc2)N[C@H]1C(=O)N[C@H](Cc1ccccc1)[C@H](O)CC(=O)NCc1ccccc1 | 4.6 | 4700 |
| CC(C)CNC(=O)C[C@@H](O)[C@@H](Cc1ccccc1)NC(=O)[C@@H]1N[C@@H]([C@H](NC(=O)Cc2ccccc2)C(=O)NCc2ccccc2)SC1(C)C | 69 | > 150000 |
| CC1(C)S[C@H]([C@H](NC(=O)Cc2ccccc2)C(=O)NCc2ccccc2)N[C@H]1C(=O)N[C@H](Cc1ccccc1)[C@H](O)CC(=O)N[C@@H](CO)c1ccccc1 | 190 | > 100000 |
| C[C@H](CO)NC(=O)[C@@H]1N[C@@H]([C@H](NC(=O)Cc2ccccc2)C(=O)NCc2ccccc2)SC1(C)C | > 20000 |  |
| CC(C)C[C@H](CO)NC(=O)[C@@H]1N[C@@H]([C@H](NC(=O)Cc2ccccc2)C(=O)NCc2ccccc2)SC1(C)C | > 4600 |  |
| CC1(C)S[C@H]([C@H](NC(=O)Cc2ccccc2)C(=O)NCc2ccccc2)N[C@H]1C(=O)NCCO | 180000 |  |
| CCCCC(CO)NC(=O)[C@@H]1N[C@@H]([C@H](NC(=O)Cc2ccccc2)C(=O)NCc2ccccc2)SC1(C)C (some centres not stated) [listing 1 of 2 here] | > 4600 |  |
| CCC(C)C(CO)NC(=O)[C@@H]1N[C@@H]([C@H](NC(=O)Cc2ccccc2)C(=O)NCc2ccccc2)SC1(C)C (some centres not stated) | > 540 |  |
| CC1(C)S[C@H]([C@H](NC(=O)Cc2ccccc2)C(=O)NCc2ccccc2)N[C@H]1C(=O)N[C@H](Cc1ccccc1)[C@H](O)CC(=O)N[C@H](CO)c1ccccc1 | 170 | 10600 |
| CC1(C)S[C@H]([C@H](NC(=O)Cc2ccccc2)C(=O)NCc2ccccc2)N[C@H]1C(=O)N[C@H](Cc1ccccc1)[C@@H](O)CC(=O)NCc1ccccc1 | 2900 |  |
| CC1(C)S[C@H]([C@H](NC(=O)Cc2ccccc2)C(=O)NCc2ccccc2)N[C@H]1C(=O)N[C@H](Cc1ccccc1)C(O)CNC(=O)Cc1ccccc1 (some centres not stated) | 53 | > 100000 |
| CC(C)CNC(=O)C[C@H](O)[C@@H](Cc1ccccc1)NC(=O)[C@@H]1N[C@@H]([C@H](NC(=O)Cc2ccccc2)C(=O)NCc2ccccc2)SC1(C)C | 2800 |  |
| CC1(C)S[C@H]([C@H](NC(=O)Cc2ccccc2)C(=O)NCc2ccccc2)N[C@H]1C(=O)NCC(O)CNC(=O)[C@@H]1N[C@@H]([C@H](NC(=O)Cc2ccccc2)C(=O)NCc2ccccc2)SC1(C)C | 5 | 2600 |

| Structure (SMILES) | IC50 [1] [nM] | EC50 [2] [nM] |
| --- | --- | --- |
| CC1(C)S[C@H]([C@H](NC(=O)Cc2ccccc2)C(=O)NCc2ccccc2)N[C@H]1C(=O)N[C@H](Cc1ccccc1)[C@H](O)CC(=O)N[C@H](CO)Cc1ccccc1 | 220 | > 100000 |
| CC1(C)S[C@H]([C@H](NC(=O)Cc2ccccc2)C(=O)NCc2ccccc2)N[C@H]1C(=O)N[C@H](Cc1ccccc1)[C@H](O)CC(=O)N[C@@H](CO)Cc1ccccc1 | 170 | > 100000 |
| CC1(C)S[C@H]([C@H](NC(=O)Cc2ccccc2)C(=O)NCc2ccccc2)N[C@H]1C(=O)N[C@@H](CO)Cc1ccccc1 | 150 |  |
| CC1(C)S[C@H]([C@H](NC(=O)Cc2ccccc2)C(=O)NCc2ccccc2)N[C@H]1C(=O)N[C@H](CO)Cc1ccccc1 | > 170000 |  |
| CC1(C)S[C@H]([C@H](NC(=O)Cc2ccccc2)C(=O)NCc2ccccc2)N[C@H]1C(=O)NCCCNC(=O)[C@@H]1N[C@@H]([C@H](NC(=O)Cc2ccccc2)C(=O)NCc2ccccc2)SC1(C)C | 540 |  |
| CC1(C)S[C@H]([C@H](NC(=O)Cc2ccccc2)C(=O)NCc2ccccc2)N[C@H]1C(=O)N[C@H](CO)CCc1ccccc1 | 26000 |  |
| CCCCC(CO)NC(=O)[C@@H]1N[C@@H]([C@H](NC(=O)Cc2ccccc2)C(=O)NCc2ccccc2)SC1(C)C (some centres not stated) [listing 2 of 2 here] | 250 |  |
| CC1(C)S[C@H]([C@H](NC(=O)Cc2ccccc2)C(=O)NCc2ccccc2)N[C@H]1C(=O)N[C@H](Cc1ccccc1)[C@@H](O)CC(N)=O | 1900 |  |
| C[C@@H](Cc1ccccc1)NC(=O)[C@@H]1N[C@@H]([C@H](NC(=O)Cc2ccccc2)C(=O)NCc2ccccc2)SC1(C)C | > 180000 |  |
| CC1(C)S[C@H]([C@H](NC(=O)Cc2ccccc2)C(=O)NCc2ccccc2)N[C@H]1C(=O)N[C@H](Cc1ccccc1)[C@H](O)CC(=O)NCCCO | 54 | 5700 |
| CC1(C)S[C@H]([C@H](NC(=O)Cc2ccccc2)C(=O)NCc2ccccc2)N[C@H]1C(=O)N[C@H](Cc1ccccc1)[C@H](O)CC(=O)NCC(O)CO (some centres not stated) | 95 | 40000 |
| CC1(C)S[C@H]([C@H](NC(=O)Cc2ccccc2)C(=O)NCc2ccccc2)N[C@H]1C(=O)N[C@H](Cc1ccccc1)[C@H](O)CC(=O)NCCO | 1100 |  |
| CC1(C)S[C@H]([C@H](NC(=O)Cc2ccccc2)C(=O)NCc2ccccc2)N[C@H]1C(=O)N[C@@H](CO)CCc1ccccc1 | 25000 |  |
| CC1(C)S[C@H]([C@H](NC(=O)Cc2ccccc2)C(=O)NCc2ccccc2)N[C@H]1C(=O)N[C@H](Cc1ccccc1)[C@H](O)CC(=O)NCCc1ncc[nH]1 | 300 |  |
| CC1(C)S[C@H]([C@H](NC(=O)Cc2ccccc2)C(=O)NCc2ccccc2)N[C@H]1C(N)=O | > 230000 |  |

From ChEMBL document CHEMBL1126855, “Synthesis and structure-activity relationships of a series of penicillin-derived HIV proteinase inhibitors containing a stereochemically unique peptide isostere” (J Med Chem, 1993)
